Assay outcomes: PubChem, several laboratories
NALP3 yeast inh: NALP3 inflammasome inhibitors in reconstituted yeast, primary screen, luminescence, uHTS; Yeast reconstituted NLRP3/ASC/caspase-1, beta-gal luminescence, 24 h; inhibition, % at 10 µM; hit rate 0.39% among 330,000;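 active = inhibition of 50% or more; inactive = inhibition below 50%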;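 also: plate controls were induced DMSO wells for no effect and uninduced yeast grown without galactose for full effect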
ALR H2O2 inh: inhibitors of human ALR sulfhydryl oxidase, primary screen, biochemical, H2O2 detection, HRP-luminol luminescence, single point; purified ALR, DTT oxidation; inhibition, % (no concentration beside the values); hit rate 3.8% among 290,000; AID 485317, 2010;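 active = mean replicate inhibition above about 79%, with every replicate also reaching it, limit read from the data; inconclusive = only one of the two criteria met; inactive = mean below limit and not every replicate reaching it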
DSG3 Ab inh: inhibitors of pemphigus antibody binding to DSG3, primary screen, biochemical, bead-based, flow cytometry, scFv-GFP; Desmoglein-3 (Homo sapiens), P32926; DSG3-coupled beads, scFv-anti-DSG3-GFP binding; hits give low values; binding (percent of control), % at 10 µM; hit rate 0.48% among 310,000;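 active = binding more than 3 SD below its plate's average and above zero; inconclusive = below that plate limit but binding exactly zero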;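 also: hits lower antibody fragment binding to DSG3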
NALP1 inh: NALP1 inflammasome inhibitors in reconstituted yeast, colorimetric, S. cerevisiae, triplicate retest | S. cerevisiae NALP1/ASC/caspase-1 growth, X-gal OD620, 72 h | hit rate 0.61% among 280,000 | inhibition, % at 10 µM; in the data active = inhibition mostly above about 24%, no sharp cut-off; inactive = mostly below about 32%
Arrestin-AP2 inh: inhibitors of beta-arrestin/AP2 binding, primary screen, biochemical, GPCR trafficking, flow cytometry. FITC-arrestin peptide / GST-AP2 beads; AP2 beta2 appendage carries R879A mutation. beta-arrestin 1 C-terminal peptide binding to AP2 beta2-adaptin appendage (human). inhibition, % at 10 µM. hit rate 0.31% among 340,000;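 active = inhibition above a set limit, near 3 SD of compounds lacking own fluorescence, cut at about 54% in these data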;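 also: plate controls were DMSO wells for no effect and 5 µM unlabelled arrestin peptide for full effect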
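System: GST-AP2 R879A bound to glutathione beads, E. coli-expressed. Also added: 50 nM FITC-arrestin peptide. Schedule: compound with beads 12 min RT, then probe 1 h RT. Signal: bead flow cytometry, FITC channel. Read-out basis: percent response.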
PolyA inh: polyadenylation inhibitors in yeast reporter cells, primary screen, luminescence, S. cerevisiae. S. cerevisiae SKY197-pL101 polyadenylation reporter, beta-gal luminescence; efflux-impaired pdr1/pdr3 knockout yeast; score 100 = 6 SD above DMSO. activity score, % at 12 µM. hit rate 0.02% among 300,000. AID 1875, 2009;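 active = lowest replicate activity score at least 50, where 100 means six control SD above control mean; inconclusive = lowest score under 50 but half or more replicates reach 50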;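 also: yeast exposed to compound for 9 h at 30 °C; higher score means more reporter readthrough which indicates perturbed polyadenylation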
* hit, by the source's call; ? = inconclusive; · = not tested or not shown. A selection: hits, their analogues and other compounds. The true share with any hit is near 4.6%.

SMILES	NALP3 yeast inh	ALR H2O2 inh	DSG3 Ab inh	NALP1 inh	Arrestin-AP2 inh	PolyA inh
Cc1cccc(C(=O)Nc2ccc(S(=O)(=O)Nc3nc(C)cc(C)n3)cc2)c1	5	0	14*	10	-11	-7
O=c1ccc(-c2n[nH]c(=S)n2-c2ccc(F)c(Cl)c2)n[nH]1	-10	86*	99	-11	-23	14
CN(C)C(=S)Oc1ccccc1C1(C)OCCO1	·	·	104	·	·	·
COc1cc(/C=N/NC(=O)c2cccc([N+](=O)[O-])c2)ccc1O	2	99*	105	-19	25	7
CCOC(=O)c1c(NC(=O)CSC(=S)N2CCOCC2)sc(C)c1C	5	98*	91	17	-7	1
CCOC(=O)c1ccc(NC(=S)N(CCCN2CCCCC2)Cc2ccco2)cc1	6	-1	119	44*	8	18
CCN(CCCNC(=O)C1CCN(S(=O)(=O)CC)CC1)c1ccccc1	-3	99*	105	9	-5	-4
O=S(=O)(c1ccc(Cl)s1)N1CCc2ccccc2C1	-2	3	102	10	-5	-8
CC(CCc1ccccc1)NC(=O)COC(=O)C(CCC(N)=O)NC(=O)c1ccc(F)cc1 (configuration not stated)	17	-3	115	·	-15	·
CCOc1ccc(C(=O)C2CCN(C(=O)c3ccc([N+](=O)[O-])cc3)CC2)cc1	27	-8	118	18	-2	21
COc1ccccc1OCc1nc(C#N)c(N2CCCC2)o1	25	·	119	3	0	-2
Cc1nc2ccccc2n1CC(=O)c1ccccc1	11	-6	112	-3	4	-12
Cc1ccc(-c2cn3c(=O)cc(C)[nH]c3n2)cc1	4	-6	100	-1	16	-6
Cn1ccnc1COc1ccc(C=O)cc1	14	-6	108	11	1	17
COc1ccc(NC(=O)CCC(=O)c2cccs2)cc1Cl	16	-3	109	8	1	10
CCN(CCNC(=O)C1CCN(S(C)(=O)=O)CC1)c1ccccc1	-7	99*	87	24	34	8
CC(=O)Nc1ccc(S(=O)(=O)N(C)c2ccc(O)cc2)cc1	3	98*	107	12	4	6
CC(=O)c1ccc(S(=O)(=O)Oc2ccc(-c3ccc(C(=O)O)cc3)cc2)cc1	-6	-2	106	5	-5	16
C=CCn1c(SCc2csc(-c3ccc(C)cc3)n2)nnc1-c1ccccc1OC	13	99*	111	18	-10	-8
O=C(NCC1CCCO1)c1cc2ccccc2nc1Cl (configuration not stated)	8	-4	86	23	23	8
Cc1ccccc1S(=O)(=O)N(C)C[C@@H]1OCc2cn(nn2)CCCC(=O)N([C@H](C)CO)C[C@H]1C	·	·	111	·	·	·
CCC(=O)N1CCN=C1SCc1ccccc1	0	-8	·	-34	-5	1
CN(CCO)c1nc(N)c(C#N)c(CC#N)c1C#N	5	25	102	11	4	0
CCc1ccc(C(=O)/C=C/Nc2ccc(S(=O)(=O)Nc3onc(C)c3C)cc2)cc1	1	97*	96	6	7	-13
Cc1ccc2ccccc2c1NC(=O)CNCc1ccccc1	·	·	95	·	·	·
SMILES	NALP3 yeast inh	ALR H2O2 inh	DSG3 Ab inh	NALP1 inh	Arrestin-AP2 inh	PolyA inh
Cc1c(O)ccc(NS(=O)(=O)c2ccccc2)c1C	13	99*	103	2	8	-11
CC1(C)SC(=S)N(/N=C/c2ccc(O)cc2)C1N(O)C(=O)Nc1ccc([N+](=O)[O-])cc1 (configuration not stated)	-1	81*	109	2	12	-22
CCc1ccc(OCC(=O)c2c(O)c3ccccc3oc2=O)cc1	11	30	50*	1	21	19
O=C1C(=Cc2ccccc2O)SC(=S)N1CCCN1CCOCC1	·	·	102	·	·	·
COc1cc(/C=C(/NC(=O)c2ccccc2)C(=O)Nc2ccc(O)cc2)c([N+](=O)[O-])cc1OC	1	99*	97	22	-3	17
O=C(OC(C(=O)NC1CCCCC1)c1ccccc1F)c1ccco1 (configuration not stated)	5	·	·	27	7	4
CC(=O)Nc1ccc(NC(=O)CSc2ccc([N+](=O)[O-])cn2)cc1	-1	-10	100	·	1	4
COc1ccc(OC)c(NS(=O)(=O)Cc2ccccc2)c1	9	6	·	42*	·	13
Cc1nc(NC(=O)CSc2nc(N)cc(N)n2)sc1C	10	94*	100	10	0	9
COc1cc(C2Nc3ccccc3C(=O)N2c2ccccc2OC)ccc1O (configuration not stated)	-32	29	97	3	-2	-2
CN(C)c1ccc(N=C/C=C2\N(C)c3ccccc3C2(C)C)cc1	41	99*	169	17	17	-44
CCOc1c(Br)cc(CNc2ccc(N3CCOCC3)cc2)cc1OC	18	98*	101	·	9	9
CCOC(CNc1ncnc2sc(-c3ccccc3)cc12)OCC	22	97*	103	29	-17	-6
O=C(Nc1ccc(F)cc1)Nc1ccc([N+](=O)[O-])cn1	22	0	54*	19	37	-8
O=C(CSCc1cccc(Br)c1)NC1CC1	15	98*	101	22	-14	18
Oc1ccccc1-c1n[nH]c(=S)n1Cc1ccco1	17	91*	98	-8	-3	12
O=C(CSC1=NCCN1)Nc1cccc([N+](=O)[O-])c1	1	99*	·	-2	-8	-9
Cc1ccc(S(=O)(=O)N(C)C[C@@H]2OCc3cnnn3CCCC(=O)N([C@H](C)CO)C[C@@H]2C)cc1	·	·	106	·	·	·
Cn1c(CNc2ccc(O)cc2)nc2ccccc21	12	99*	95	17	30	-16
